Source: ChEMBL document CHEMBL1155270, “Modifications at the C-terminus to improve pyrrole-imidazole polyamide activity in cell culture” (J Med Chem, 2009)
Each block holds one molecule with its values, some of them ahead of it. Calls of active or inactive are those of the source. The calls are words filed in the database; no cut-off is given here.

Columns and labels:
[1] = tested on: LNCaP; test: Inhibition of dihydrotestosterone-induced prostate specific antigen expression in human LNCAP cells by quantitative RT-PCR analysis; assay type: functional, cell-based
Summary of the method: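 For gene-regulation IC50, DHT (1 nM)-induced LNCaP cells were dosed across 30–0.1 μM or 10–0.03 μM. PSA mRNA was quantified by real-time RT-PCR and normalized to induced untreated cells. Isotherms from three independent experiments were fitted with a modified Hill equation.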

[2] = tested on: U-251; test: Selectivity ratio of inhibition of desferrioxamine-induced VEGF mRNA expression in human LNCAP cells to inhibition of desferrioxamine-induced VEGF mRNA expression in human U251 cells; assay type: functional
[3] = tested on: LNCaP; test: Cytotoxicity against human LNCAP cells assessed as cell viability at 0.01 to 30 uM after 48 hrs by WST1 assay; assay type: functional
Summary of the method: (§1)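 LNCaP cells were seeded at 10-15 × 10^2 per well and allowed to settle 48 h before polyamide was added as 2× media solutions (DMSO <0.1%). After 48 h exposure, media was replaced and cells recovered 24 h. WST-1 was added for 30 min and A450 read. Wells were corrected for media-only background and normalized to untreated controls.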

[4] = tested on: LNCaP; test: Cytotoxicity against human LNCAP cells after 48 hrs by WST1 assay; assay type: functional, cell-based; summary of the method: as §1
[5] = tested on: LNCaP; test: Selectivity ratio of IC50 for human LNCAP cells to IC50 for inhibition of dihydrotestosterone-induced prostate specific antigen expression in human LNCAP cells; assay type: functional
Summary of the method: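 Ratio of WST-1 growth-inhibition IC50 (48 h exposure, 24 h recovery, LNCaP) to PSA gene-regulation IC50. The gene-regulation IC50 came from Hill-fitted RT-PCR isotherms in 1 nM DHT-induced LNCaP cells, three independent experiments.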

[6] = tested on: Nucleic Acid; test: Binding affinity to 5'-TTGCAGAACAGCAA-3' sequence of DNA assessed as change in melting temperature by spectrophotometry; assay type: nucleic-acid assay
[7] = tested on: LNCaP; test: Inhibition of expression in human LNCAP cells at 5 uM by quantitative RT-PCR analysis
[8] = tested on: U-251; test: Inhibition of desferrioxamine-induced VEGF mRNA expression in human U251 cells at 1 uM by quantitative RT-PCR analysis; assay type: functional
Summary of the method: (§2)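 In U251 cells, induced VEGF mRNA was quantified by real-time RT-PCR after polyamide at 1, 0.2 and 0.02 μM, with DMSO ≤0.1%. Values were normalized to untreated induced cells; uninduced and DMSO-vehicle controls were run alongside.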

[9] = tested on: U-251; test: Inhibition of desferrioxamine-induced VEGF mRNA expression in human U251 cells at 0.02 to 0.2 uM by quantitative RT-PCR analysis; assay type: functional, cell-based; summary of the method: as §2
[10] = tested on: LNCaP; test: Inhibition of desferrioxamine-induced VEGF mRNA expression in human LNCAP cells at 10 uM by quantitative RT-PCR analysis; assay type: functional
Summary of the method: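 DFO-induced VEGF mRNA was measured in LNCaP cells by quantitative real-time RT-PCR, following the LNCaP PSA protocol but with non-charcoal-stripped FBS. Polyamide doses were 10, 2 and 0.2 μM, with DMSO ≤0.1%. Levels were normalized to untreated induced cells; untreated uninduced and DMSO controls were included.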

[11] = tested on: Nucleic Acid; test: Binding affinity to 5'-GTGCATACGTGGGC-3' sequence of DNA assessed as change in melting temperature by spectrophotometry; assay type: nucleic-acid assay
[12] = tested on: LNCaP; test: Cytotoxicity against human LNCAP cells at 0.02 to 50 uM after 48 hrs by WST1 assay; assay type: functional, cell-based; summary of the method: as §1
[13] = tested on: U-251; test: Cytotoxicity against human U251 cells at 0.002 to 10 uM after 48 hrs by WST1 assay; assay type: functional, cell-based
Summary of the method: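 U251 cells were plated at 10-15 × 10^2 per well. After 24 h, polyamide was added in 2× media, with a 10–0.002 μM range for the core-less oxime controls. Cells were treated 48 h, then given fresh media for 24 h recovery. WST-1 was read at 450 nm after 30 min, with background correction and normalization to untreated wells.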

[14] = tested on: U-251; test: Cytotoxicity against human U251 cells after 48 hrs by WST1 assay; details: U-251, 48 h
[15] = tested on: LNCaP; test: Inhibition of dihydrotestosterone-induced prostate specific antigen expression in human LNCAP cells at 0.1 to 5 uM by quantitative RT-PCR analysis; assay type: functional, cell-based
Summary of the method: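 LNCaP cells were induced with 1 nM DHT and PSA mRNA measured by quantitative real-time RT-PCR. Oxime-linked polyamides were given at 5, 1 and 0.1 μM, and unconjugated controls at 5 μM, with DMSO ≤0.1%. Expression was normalized to untreated DHT-induced cells; uninduced and DMSO controls were included.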

[16] = tested on: Nucleic Acid; test: Binding affinity to 14mer DNA assessed as change in melting temperature by spectrophotometry; assay type: nucleic-acid assay
Summary of the method: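 Thermal melting of 14-mer oligonucleotide duplexes (HRE or ARE sequence) with and without polyamide, read by UV spectrophotometry in 1 cm quartz cuvettes with a thermostatted holder. Buffer was 10 mM sodium cacodylate, 10 mM KCl, 10 mM MgCl2, 5 mM CaCl2, pH 7.0. ΔTm is taken relative to the free duplex.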

[17] = tested on: LNCaP; test: Inhibition of desferrioxamine-induced VEGF mRNA expression in human LNCAP cells at 1 to 2 uM by quantitative RT-PCR analysis; assay type: functional, cell-based

Structure (SMILES): CN(CCCNC(=O)c1cccc(C(=O)O)c1)CCCNC(=O)c1cc(NC(=O)c2cc(NC(=O)c3cc(NC(=O)c4nc(NC(=O)[C@H](N)CCNC(=O)c5cc(NC(=O)c6cc(NC(=O)c7cc(NC(=O)c8nccn8C)cn7C)cn6C)cn5C)cn4C)cn3C)cn2C)cn1C
IC50 [1]: 6 µM | Ratio [2]: 10 | Activity [3]: <50% | IC50 [4]: > 30 µM | Ratio IC50 [5]: >=5 | ΔTm [6]: 14.2 °C | inhibition [7]: Active

Structure (SMILES): Cn1cc(NC(=O)c2cc(NC(=O)c3nc(NC(=O)c4cc(NC(=O)[C@H](N)CCNC(=O)c5nc(NC(=O)c6cc(NC(=O)c7cc(NC(=O)c8sccc8Cl)cn7C)cn6C)cn5C)cn4C)cn3C)cn2C)cc1C(=O)NCCCO/N=C\c1ccc(F)cc1
inhibition at 1 µM [8]: 60% | inhibition [9]: Active | inhibition at 10 µM [10]: 80% | ΔTm [11]: 10.5 °C

Structure (SMILES): CC(=O)NCCCO/N=C\c1cccc(C(=O)O)c1
IC50 [4]: > 50 µM | Activity [12]: inactive | Activity [13]: inactive | IC50 [14]: > 10 µM

Structure (SMILES): Cn1cc(NC(=O)c2cc(NC(=O)c3nc(NC(=O)c4cc(NC(=O)[C@H](N)CCNC(=O)c5nc(NC(=O)c6cc(NC(=O)c7cc(NC(=O)c8sccc8Cl)cn7C)cn6C)cn5C)cn4C)cn3C)cn2C)cc1C(=O)NCCCO/N=C\c1cccc(C(=O)O)c1
inhibition at 1 µM [8]: 60% | inhibition [9]: Active | inhibition at 10 µM [10]: 80% | ΔTm [11]: 11.4 °C

Structure (SMILES): Cn1cc(NC(=O)c2cc(NC(=O)c3nc(NC(=O)c4cc(NC(=O)[C@H](N)CCNC(=O)c5nc(NC(=O)c6cc(NC(=O)c7cc(NC(=O)c8sccc8Cl)cn7C)cn6C)cn5C)cn4C)cn3C)cn2C)cc1C(=O)NCCCO/N=C\c1cccc(F)c1
inhibition at 1 µM [8]: 60% | inhibition [9]: Active | inhibition at 10 µM [10]: 80% | ΔTm [11]: 9.4 °C

Structure (SMILES): Cn1cc(NC(=O)c2cc(NC(=O)c3cc(NC(=O)c4nc(NC(=O)[C@H](N)CCNC(=O)c5nc(NC(=O)c6cc(NC(=O)c7nc(NC(=O)c8nccn8C)cn7C)cn6C)cn5C)cn4C)cn3C)cn2C)cc1C(=O)NCCCO/N=C\c1cccc(C(=O)O)c1
inhibition [9]: Active | inhibition [17]: Active | ΔTm [16]: 0.8 °C

Structure (SMILES): NCCCO/N=C\c1cccc(C(=O)O)c1
IC50 [4]: > 50 µM | Activity [12]: inactive | Activity [13]: inactive | IC50 [14]: > 10 µM

The next lines start with results.

ΔTm [16]: 3.4 °C
Structure (SMILES): Cn1cc(NC(=O)c2cc(NC(=O)c3nc(NC(=O)c4cc(NC(=O)[C@H](N)CCNC(=O)c5nc(NC(=O)c6cc(NC(=O)c7cc(NC(=O)c8nccn8C)cn7C)cn6C)cn5C)cn4C)cn3C)cn2C)cc1C(=O)NCCCO/N=C\c1ccc(F)cc1
inhibition [15]: Active | Activity [3]: <50% | IC50 [4]: ≥ 30 µM

ΔTm [16]: 4 °C
Structure (SMILES): Cn1cc(NC(=O)c2cc(NC(=O)c3nc(NC(=O)c4cc(NC(=O)[C@H](N)CCNC(=O)c5nc(NC(=O)c6cc(NC(=O)c7cc(NC(=O)c8nccn8C)cn7C)cn6C)cn5C)cn4C)cn3C)cn2C)cc1C(=O)NCCCO/N=C\c1cccc(F)c1
inhibition [15]: Active | Activity [3]: <50% | IC50 [4]: ≥ 30 µM

ΔTm [11]: 11.7 °C
Structure (SMILES): CN(CCCNC(=O)c1cccc(C(=O)O)c1)CCCNC(=O)c1cc(NC(=O)c2cc(NC(=O)c3nc(NC(=O)c4cc(NC(=O)[C@H](N)CCNC(=O)c5nc(NC(=O)c6cc(NC(=O)c7cc(NC(=O)c8sccc8Cl)cn7C)cn6C)cn5C)cn4C)cn3C)cn2C)cn1C
inhibition [8]: Active

ΔTm [16]: 0.9 °C
Structure (SMILES): Cn1cc(NC(=O)c2cc(NC(=O)c3cc(NC(=O)c4nc(NC(=O)[C@H](N)CCNC(=O)c5nc(NC(=O)c6cc(NC(=O)c7nc(NC(=O)c8nccn8C)cn7C)cn6C)cn5C)cn4C)cn3C)cn2C)cc1C(=O)NCCCO/N=C\c1cccc(F)c1
inhibition [9]: Active | inhibition [17]: Active
